Reference: ChEMBL document CHEMBL1921722, “In vitro and in vivo evaluation of select kahalalide F analogs with antitumor and antifungal activities” (Bioorg Med Chem, 2011)
pIC50: −log10 of the molar value. Converted amounts (≈) assume the structure as drawn. The source made the active and inactive calls.

Experiments:
UACC-62 = experiment: Cytotoxicity against human UACC62 cells by sulforhodamine B assay; type: functional
Summary of the method: (§1)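 NCI Developmental Therapeutics Program 60-cell-line human tumor panel screen, run at NCI. A single-concentration pre-screen was followed by a five-concentration dose-response in 10-fold steps. GI50 is the concentration that reduces growth of treated cells to half that of untreated control cells. TGI is the concentration that completely halts growth.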

IGROV-1 [1] = experiment: Cytotoxicity against human IGROV1 cells by sulforhodamine B assay; type: functional; summary of the method: as §1
PC-3 [2] = experiment: Cytotoxicity against human PC3 cells by sulforhodamine B assay; type: functional; summary of the method: as §1
SK-MEL-2 = experiment: Cytotoxicity against human SK-MEL-2 cells assessed as cell growth at 8 nM by sulforhodamine B assay relative to control; type: functional; settings: read-out: Activity
HCT-116 [3] = experiment: Cytotoxicity against human HCT116 cells assessed as cell growth at 8 nM by sulforhodamine B assay relative to control; type: functional; settings: read-out: Activity
NCI-H522 [4] = experiment: Cytotoxicity against human NCI-H522 cells assessed as cell growth at 8 nM by sulforhodamine B assay relative to control; type: functional; settings: read-out: Activity
NCI-H460 = experiment: Cytotoxicity against human NCI-H460 cells assessed as cell growth at 8 nM by sulforhodamine B assay relative to control; type: functional; settings: read-out: Activity
Cryptococcus neoformans = experiment: Antimicrobial activity against Cryptococcus neoformans ATCC 90113 by CLSI method; type: functional, organism-based
MDA-MB-231 [5] = experiment: Cytotoxicity against human MDA-MB-231 cells by sulforhodamine B assay; type: functional; summary of the method: as §1
Hs-578T = experiment: Cytotoxicity against human Hs578T cells by sulforhodamine B assay; type: functional; summary of the method: as §1
MDA-MB-231 [6] = experiment: Antitumor activity against human MDA-MB-231 cells xenografted in mouse assessed as tumor cell killing at 4.7 mg/kg, ip qd for 4 days by MTT assay; type: functional, organism-based; design: dose 4.7 mg/kg
Summary of the method: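 Hollow-fiber assay in mice. Tumor lines were grown in RPMI-1640 with 10% FBS and 2 mM glutamine. Cells at 2 × 10^6 cells/ml were loaded into 1 mm PVDF fibers (500,000 Da cutoff), heat-sealed at 2 cm and held 24–48 h at 37 °C, 5% CO2 before implantation. Compound was given IP. Fibers were collected the day after the fourth treatment for MTT (OD 540 nm, group means). A ≥50% cut in percent net growth versus vehicle counted as positive.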

OVCAR-8 = experiment: Cytotoxicity against human OVCAR8 cells assessed as cell growth at 8 nM by sulforhodamine B assay relative to control; type: functional; settings: read-out: Activity
SK-OV-3 [7] = experiment: Cytotoxicity against human SKOV3 cells assessed as cell growth at 8 nM by sulforhodamine B assay relative to control; type: functional; settings: read-out: Activity
MDA-MB-231 [8] = experiment: Cytotoxicity against human MDA-MB-231 cells assessed as cell growth at 8 nM by sulforhodamine B assay relative to control; type: functional; settings: read-out: Activity
NCI-H23 [9] = experiment: Cytotoxicity against human NCI-H23 cells assessed as cell growth at 80 nM by sulforhodamine B assay relative to control; type: functional; settings: read-out: Activity
HCC 2998 = experiment: Cytotoxicity against human HCC2998 cells assessed as cell growth at 80 nM by sulforhodamine B assay relative to control; type: functional; settings: read-out: Activity
IGROV-1 [10] = experiment: Cytotoxicity against human IGROV1 cells assessed as cell growth at 80 nM by sulforhodamine B assay relative to control; type: functional; settings: read-out: Activity
MCF7 = experiment: Cytotoxicity against human MCF7 cells assessed as cell growth at 80 nM by sulforhodamine B assay relative to control; type: functional; settings: read-out: Activity
BT-549 = experiment: Cytotoxicity against human BT549 cells assessed as cell growth at 80 nM by sulforhodamine B assay relative to control; type: functional; settings: read-out: Activity
Summary of the method: (§2)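 Run at NCI in the DTP 60-cell-line human tumor panel by standard procedure. Compounds were first screened at a single concentration, then tested at five tenfold-spaced concentrations. GI50 is the concentration reducing treated-cell growth to half that of untreated controls; TGI is the concentration completely halting growth.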

HOP-62 [11] = experiment: Cytotoxicity against human HOP62 cells assessed as cell growth at 800 nM by sulforhodamine B assay relative to control; type: functional; settings: read-out: Activity
NCI-H23 [12] = experiment: Cytotoxicity against human NCI-H23 cells assessed as cell growth at 800 nM by sulforhodamine B assay relative to control; type: functional; settings: read-out: Activity
NCI-H522 [13] = experiment: Cytotoxicity against human NCI-H522 cells assessed as cell growth at 800 nM by sulforhodamine B assay relative to control; type: functional; settings: read-out: Activity
SK-MEL-5 = experiment: Cytotoxicity against human SK-MEL-5 cells assessed as cell growth at 800 nM by sulforhodamine B assay relative to control; type: functional; settings: read-out: Activity
PC-3 [14] = experiment: Cytotoxicity against human PC3 cells assessed as cell growth at 800 nM by sulforhodamine B assay relative to control; type: functional; settings: read-out: Activity
DU-145 [15] = experiment: Cytotoxicity against human DU145 cells assessed as cell growth at 800 nM by sulforhodamine B assay relative to control; type: functional; settings: read-out: Activity
NCI/ADR-RES [16] = experiment: Cytotoxicity against human NCI/ADR-RES cells assessed as cell growth at 800 nM by sulforhodamine B assay relative to control; type: functional; settings: read-out: Activity
T47D = experiment: Cytotoxicity against human T47D cells assessed as cell growth at 800 nM by sulforhodamine B assay relative to control; type: functional; settings: read-out: Activity
SR = experiment: Cytotoxicity against human SR cells assessed as cell growth at 8 uM by sulforhodamine B assay relative to control; type: functional; settings: read-out: Activity
HCT-116 [17] = experiment: Cytotoxicity against human HCT116 cells assessed as cell growth at 8 uM by sulforhodamine B assay relative to control; type: functional; settings: read-out: Activity
HT-29 = experiment: Cytotoxicity against human HT-29 cells assessed as cell growth at 8 uM by sulforhodamine B assay relative to control; type: functional; settings: read-out: Activity
OVCAR-3 = experiment: Cytotoxicity against human OVCAR3 cells assessed as cell growth at 8 uM by sulforhodamine B assay relative to control; type: functional; settings: read-out: Activity
OVCAR-4 = experiment: Cytotoxicity against human OVCAR4 cells assessed as cell growth at 8 uM by sulforhodamine B assay relative to control; type: functional; settings: read-out: Activity
SK-OV-3 [18] = experiment: Cytotoxicity against human SKOV3 cells assessed as cell growth at 8 uM by sulforhodamine B assay relative to control; type: functional; settings: read-out: Activity
PC-3 [19] = experiment: Cytotoxicity against human PC3 cells assessed as cell growth at 8 uM by sulforhodamine B assay relative to control; type: functional; settings: read-out: Activity
DU-145 [20] = experiment: Cytotoxicity against human DU145 cells assessed as cell growth at 8 uM by sulforhodamine B assay relative to control; type: functional; settings: read-out: Activity; summary of the method: as §2
NCI/ADR-RES [21] = experiment: Cytotoxicity against human NCI/ADR-RES cells assessed as cell growth at 8 uM by sulforhodamine B assay relative to control; type: functional; settings: read-out: Activity
HOP-62 [22] = experiment: Cytotoxicity against human HOP62 cells assessed as cell growth at 80 uM by sulforhodamine B assay relative to control; type: functional; settings: read-out: Activity
MOLT-4 = experiment: Cytotoxicity against human MOLT4 cells by sulforhodamine B assay; type: functional; summary of the method: as §1

Structure (SMILES): C/C=C1\NC(=O)[C@H](Cc2ccccc2)NC(=O)[C@@H](C(C)C)NC(=O)[C@@H]([C@@H](C)CC)NC(=O)[C@H](NC(=O)[C@H](NC(=O)[C@H](CCCNCc2ccc(F)c(C)c2)NC(=O)[C@H]2CCCN2C(=O)[C@H](NC(=O)[C@@H](NC(=O)[C@@H](NC(=O)[C@H](NC(=O)CCCC(C)C)C(C)C)[C@@H](C)O)C(C)C)C(C)C)[C@@H](C)CC)[C@@H](C)OC(=O)[C@H](C(C)C)NC1=O
- GI50 (UACC-62): 1260 nM
- LC50 (UACC-62): 4170 nM
- TGI (UACC-62; read-out: pTGI (converted)): 2290 nM
- GI50 (IGROV-1 [1]): 708 nM
- TGI (IGROV-1 [1]; read-out: pTGI (converted)): 1860 nM
- LC50 (PC-3 [2]): 708 nM
- GI50 (PC-3 [2]; read-out: GI50): 165 nM
- TGI (PC-3 [2]; read-out: TGI): 342 nM
- GI50 (PC-3 [2]; read-out: pGI50 (converted)): 166 nM
- TGI (PC-3 [2]; read-out: pTGI (converted)): 339 nM
- growth at 0.008 µM (SK-MEL-2): 98%
- growth at 0.008 µM (HCT-116 [3]): 98%
- growth at 0.008 µM (NCI-H522 [4]): 104%
- growth at 0.008 µM (NCI-H460): 104%
- pIC50 (Cryptococcus neoformans): 6.02
- MFC (Cryptococcus neoformans): 10 µM (≈ 16 µg/mL)
- MIC (Cryptococcus neoformans): 5 µM (≈ 8 µg/mL)
- GI50 (MDA-MB-231 [5]): 1450 nM
- LC50 (MDA-MB-231 [5]): 6920 nM
- TGI (MDA-MB-231 [5]; read-out: pTGI (converted)): 3160 nM
- LC50 (Hs-578T): > 75900 nM
- GI50 (Hs-578T; read-out: GI50): 217 nM
- TGI (Hs-578T; read-out: TGI): 665 nM
- GI50 (Hs-578T; read-out: pGI50 (converted)): 219 nM
- TGI (Hs-578T; read-out: pTGI (converted)): 661 nM
- Activity (MDA-MB-231 [6]): inactive
- growth at 0.008 µM (OVCAR-8): 107%
- growth at 0.008 µM (SK-OV-3 [7]): 102%
- growth at 0.008 µM (MDA-MB-231 [8]): 101%
- growth at 0.08 µM (NCI-H23 [9]): 100%
- growth at 0.08 µM (HCC 2998): 105%
- growth at 0.08 µM (IGROV-1 [10]): 107%
- growth at 0.08 µM (MCF7): 101%
- growth at 0.08 µM (BT-549): 76%
- growth at 0.8 µM (HOP-62 [11]): 87%
- growth at 0.8 µM (NCI-H23 [12]): 98%
- growth at 0.8 µM (NCI-H522 [13]): 105%
- growth at 0.8 µM (SK-MEL-5): 83%
- growth at 0.8 µM (PC-3 [14]): -54%
- growth at 0.8 µM (DU-145 [15]): -85%
- growth at 0.8 µM (NCI/ADR-RES [16]): 91%
- growth at 0.8 µM (T47D): -50%
- growth at 8 µM (SR): -50%
- growth at 8 µM (HCT-116 [17]): -100%
- growth at 8 µM (HT-29): -62%
- growth at 8 µM (OVCAR-3): -94%
- growth at 8 µM (OVCAR-4): -65%
- growth at 8 µM (SK-OV-3 [18]): -96%
- growth at 8 µM (PC-3 [19]): -95%
- growth at 8 µM (DU-145 [20]): -100%
- growth at 8 µM (NCI/ADR-RES [21]): -76%
- growth at 80 µM (HOP-62 [22]): -85%
- GI50 (MOLT-4): 2140 nM
- LC50 (MOLT-4): > 75900 nM
